Results published in ChEMBL document CHEMBL1151465, “Interactions of methylene blue with human disulfide reductases and their orthologues from Plasmodium falciparum” (Antimicrob Agents Chemother, 2008).
One block for each molecule: values may come before it.

How the values were obtained:
[1] = target: T1, Dihydrolipoyl dehydrogenase, mitochondrial (Sus scrofa, UniProt P09623); assay: Inhibition of pig recombinant dihydrolipoamide dehydrogenase at pH 7.3
T1 sequence (P09623 whole entry): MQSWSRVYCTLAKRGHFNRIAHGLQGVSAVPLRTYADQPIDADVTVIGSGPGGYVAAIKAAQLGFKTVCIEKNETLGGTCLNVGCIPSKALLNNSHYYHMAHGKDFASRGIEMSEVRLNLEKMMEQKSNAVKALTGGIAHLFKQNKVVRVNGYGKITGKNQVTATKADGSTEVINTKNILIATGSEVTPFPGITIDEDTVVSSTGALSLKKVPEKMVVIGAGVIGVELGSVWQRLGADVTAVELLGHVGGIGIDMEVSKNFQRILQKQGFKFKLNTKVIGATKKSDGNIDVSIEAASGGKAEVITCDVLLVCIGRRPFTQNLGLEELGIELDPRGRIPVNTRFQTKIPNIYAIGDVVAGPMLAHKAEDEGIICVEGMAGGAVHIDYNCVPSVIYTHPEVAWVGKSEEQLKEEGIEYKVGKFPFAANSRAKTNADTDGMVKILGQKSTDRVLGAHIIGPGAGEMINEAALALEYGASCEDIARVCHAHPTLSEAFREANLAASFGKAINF

[2] = target: T2, Thioredoxin reductase 1, cytoplasmic (Homo sapiens, UniProt Q16881); assay: Inhibition of human recombinant TrxR1 at pH 7.4
T2 sequence (Q16881 whole entry): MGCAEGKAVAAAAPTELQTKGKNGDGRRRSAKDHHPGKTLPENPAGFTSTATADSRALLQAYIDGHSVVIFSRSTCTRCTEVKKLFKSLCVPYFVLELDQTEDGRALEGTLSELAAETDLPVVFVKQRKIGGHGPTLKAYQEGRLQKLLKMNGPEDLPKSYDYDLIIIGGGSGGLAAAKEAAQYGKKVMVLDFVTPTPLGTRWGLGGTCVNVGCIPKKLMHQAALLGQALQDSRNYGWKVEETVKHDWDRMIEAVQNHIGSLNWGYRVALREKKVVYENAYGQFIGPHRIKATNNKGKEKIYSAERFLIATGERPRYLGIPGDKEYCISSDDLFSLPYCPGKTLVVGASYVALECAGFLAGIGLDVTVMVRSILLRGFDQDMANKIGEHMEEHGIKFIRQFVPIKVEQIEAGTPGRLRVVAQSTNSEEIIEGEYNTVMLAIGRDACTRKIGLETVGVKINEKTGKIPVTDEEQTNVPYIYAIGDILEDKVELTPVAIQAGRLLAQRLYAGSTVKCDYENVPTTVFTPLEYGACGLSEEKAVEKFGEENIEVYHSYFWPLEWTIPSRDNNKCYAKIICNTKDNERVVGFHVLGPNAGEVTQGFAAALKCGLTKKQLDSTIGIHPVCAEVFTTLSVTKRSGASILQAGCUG
Procedure, shortened: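 Human TrxR (recombinant, or from placenta) was assayed at 10 mU/ml, 25°C, with its physiological substrate. The buffer was 100 mM potassium phosphate and 2 mM EDTA at pH 7.4, with NADPH as reductant. Routine measurements used His-tagged human thioredoxin 1 Cys73Ser. MB came from stocks in water. IC50 values were treated as Ki, assuming noncompetitive inhibition.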

[3] = Inhibition of Plasmodium falciparum thioredoxin reductase at pH 7.4
Procedure, shortened: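 Recombinant P. falciparum TrxR, at 25°C in 100 mM potassium phosphate, 2 mM EDTA (pH 7.4). Cognate-substrate reaction was run with 10 mU/ml enzyme, NADPH and P. falciparum thioredoxin 1 as substrate. IC50 taken as Ki, assuming noncompetitive inhibition.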

[4] = Inhibition of human recombinant glutathione reductase C63A mutant expressed in Escherichia coli SG5 at pH 6.9
[5] = Inhibition of human recombinant glutathione reductase C58A mutant expressed in Escherichia coli SG5 at pH 6.9
[6] = target: T3, Dihydrolipoyl dehydrogenase (Plasmodium falciparum, UniProt Q6KCB6); assay: Inhibition of Plasmodium falciparum recombinant dihydrolipoamide dehydrogenase at pH 7.3
T3 sequence (Q6KCB6 whole entry): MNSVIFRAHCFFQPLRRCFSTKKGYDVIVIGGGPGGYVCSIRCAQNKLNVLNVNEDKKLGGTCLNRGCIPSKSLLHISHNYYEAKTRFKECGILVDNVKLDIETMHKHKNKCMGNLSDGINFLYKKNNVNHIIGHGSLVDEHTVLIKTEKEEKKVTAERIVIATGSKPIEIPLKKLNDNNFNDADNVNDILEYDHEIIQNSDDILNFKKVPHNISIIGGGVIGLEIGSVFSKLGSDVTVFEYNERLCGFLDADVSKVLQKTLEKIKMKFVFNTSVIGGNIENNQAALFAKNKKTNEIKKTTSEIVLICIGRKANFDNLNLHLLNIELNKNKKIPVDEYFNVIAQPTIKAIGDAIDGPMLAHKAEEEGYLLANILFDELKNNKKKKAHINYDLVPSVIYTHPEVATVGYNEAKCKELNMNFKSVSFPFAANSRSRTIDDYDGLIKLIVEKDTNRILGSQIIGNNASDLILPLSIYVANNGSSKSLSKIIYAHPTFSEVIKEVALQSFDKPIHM

[7] = Inhibition of Plasmodium falciparum glutathione reductase at pH 6.9
Procedure, shortened: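 Recombinant P. falciparum GR, assayed at 25°C in 47 mM potassium phosphate, 1 mM EDTA, 200 mM KCl (pH 6.9). Physiological GSSG reduction was run with 10 mU/ml enzyme and NADPH. IC50 values were taken as Ki, assuming noncompetitive inhibition.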

[8] = Inhibition of human recombinant glutathione reductase C58A/C63A mutant expressed in Escherichia coli SG5 at pH 6.9
Plasmodium falciparum = assay: Antiplasmodial activity after 42 hrs against chloroquine-resistant Plasmodium falciparum K1 treated for 6 hrs by Giemsa stain; assay type: functional, organism-based
[9] = Stability at pH 5.0; assay type: physicochemical; conditions: buffer
Albumin = Albumin (Bos taurus, UniProt P02769); assay: Binding affinity to bovine serum albumin by fluorescence spectroscopy; assay type: ADME; conditions: read-out: Kdiss
Sequence of Albumin (P02769 whole entry): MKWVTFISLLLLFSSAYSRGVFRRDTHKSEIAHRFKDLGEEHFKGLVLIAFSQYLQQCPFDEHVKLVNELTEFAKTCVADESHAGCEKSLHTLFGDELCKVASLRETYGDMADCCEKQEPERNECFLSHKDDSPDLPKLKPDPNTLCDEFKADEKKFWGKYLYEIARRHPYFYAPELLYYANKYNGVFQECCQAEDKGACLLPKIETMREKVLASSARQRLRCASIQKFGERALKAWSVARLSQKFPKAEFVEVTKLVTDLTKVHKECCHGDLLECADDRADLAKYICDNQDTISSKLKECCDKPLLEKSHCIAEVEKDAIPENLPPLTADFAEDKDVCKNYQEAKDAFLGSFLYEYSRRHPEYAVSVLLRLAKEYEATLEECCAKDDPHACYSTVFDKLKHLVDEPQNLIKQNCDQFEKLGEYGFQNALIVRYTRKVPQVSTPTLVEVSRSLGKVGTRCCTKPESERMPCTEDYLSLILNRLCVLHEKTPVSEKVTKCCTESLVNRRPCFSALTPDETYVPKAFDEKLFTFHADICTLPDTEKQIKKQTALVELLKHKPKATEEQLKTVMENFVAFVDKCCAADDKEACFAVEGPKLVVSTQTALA

[10] = target: T4, Glutathione reductase, mitochondrial (Homo sapiens, UniProt P00390); assay: Inhibition of human recombinant glutathione reductase at pH 6.9
T4 sequence (P00390 whole entry): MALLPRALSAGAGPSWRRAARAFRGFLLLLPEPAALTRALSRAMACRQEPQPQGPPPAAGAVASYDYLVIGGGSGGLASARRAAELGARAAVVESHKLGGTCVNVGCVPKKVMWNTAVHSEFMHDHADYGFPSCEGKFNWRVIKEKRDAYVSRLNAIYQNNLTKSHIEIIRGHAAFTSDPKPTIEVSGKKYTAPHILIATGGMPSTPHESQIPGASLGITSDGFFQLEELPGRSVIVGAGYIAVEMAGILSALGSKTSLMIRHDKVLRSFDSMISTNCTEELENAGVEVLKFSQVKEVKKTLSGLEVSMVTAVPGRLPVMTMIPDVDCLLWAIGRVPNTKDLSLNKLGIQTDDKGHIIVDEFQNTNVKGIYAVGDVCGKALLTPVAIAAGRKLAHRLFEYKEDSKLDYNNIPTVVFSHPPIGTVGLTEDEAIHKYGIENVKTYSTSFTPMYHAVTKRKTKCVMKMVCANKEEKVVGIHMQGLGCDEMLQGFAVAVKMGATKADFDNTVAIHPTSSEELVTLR
Procedure, shortened: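 Recombinant human GR was assayed with its physiological disulfide substrate at 10 mU/ml enzyme and 25°C. The buffer was 47 mM potassium phosphate, 1 mM EDTA and 200 mM KCl at pH 6.9, with NADPH as reductant. MB came from stocks in water. IC50 values were treated as Ki, assuming noncompetitive inhibition.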

[11] = Solubility in 100 mM phosphate buffer at pH 7.0; assay type: physicochemical
[12] = Dissociation constant, pKa of the compound; assay type: physicochemical

SMILES: CN(C)c1ccc2nc3ccc(N(C)C)cc3[s+]c2c1.[Cl-] [METHYLENE BLUE ANHYDROUS]
IC50 [1]: > 1000 µM | IC50 [2]: 30 µM | IC50 [3]: 59 µM | IC50 [4]: Not Active | IC50 [5]: Not Active | IC50 [6]: > 1000 µM | IC50 [7]: 5.4 µM | IC50 [8]: Not Active | EC50 (Plasmodium falciparum): 0.0065 µM | Stability [9]: Stable | Kd (Albumin): 2.9 µM | IC50 [10]: 16.4 µM

solubility [11]: < 50 µM | pKa [12]: 4.5
SMILES: CN(C)c1ccc2c(c1)Sc1cc(N(C)C)ccc1N2 [HYDROMETHYLTHIONINE]
